Measured values from ChEMBL document CHEMBL1128354, “Fluorenylalkanoic and benzoic acids as novel inhibitors of cell adhesion processes in leukocytes” (J Med Chem, 1995).

What was measured:
Homo sapiens [1] = organism: Homo sapiens; assay: In vitro ability to inhibit the adhesion of neutrophil activated by tumor necrosis factor (alpha-TNF) to serum-coated plastic wells.; assay type: functional, organism-based
How it was run: (§1)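 Human blood PMN, isolated and RBC-lysed, at 4×10^6/mL were preincubated with compound (from 100× DMSO stocks) for 10 min at 37 °C in wells coated with 10% pooled human serum. TNF-α was then added to 0.6 nM and adherence run for 20 min. Adherent cells quantitated by BCA protein assay. Seven dilutions in duplicate gave IC50, averaged over at least three experiments ± SEM.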

[2] = LD50 value for endothelial cells was determined; assay type: ADME, cell-based, Endothelial cell; conditions: human, read-out: LD50 (the source's name)
How it was run: (§2)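 Viability read-out for LD50: human PMN (isolated from heparinised blood of unmedicated volunteers) or endothelial cell suspension in phenol red-free medium, with compound, incubated in serum-coated wells for 30 min at 37 °C. Calcein AM (added as 2 μM solution in HBSS++) for a further 30 min. Fluorescence read at ex/em 485/535 nm from live-cell esterase cleavage.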

[3] = (§3) LD50 value for polymorphonuclear granulocytes was determined; assay type: ADME; conditions: human, read-out: LD50 (the source's name); how it was run: as §2
[4] = In vitro ability to inhibit adherence of activated polymorphonuclear granulocytes to endothelial cells using IFN gamma-(HUVEC) assay was determined; conditions: Homo sapiens
Homo sapiens [5] = organism: Homo sapiens; assay: In vitro ability to inhibit the adhesion of neutrophil activated by platelet activating factor (PAF) to serum-coated plastic wells was determined; assay type: functional
How it was run: as §1, with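 “PAF” for “TNF-α”, “1 μM” for “0.6 nM”, “10” for “20”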

[6] = as §3; assay type: functional; conditions: Homo sapiens; read-out: LD50 (the source's name); how it was run: as §2

SMILES	IC50 (Homo sapiens [1]) [µM]	also measured
Cc1ccc2c(c1)C(COC(=O)N[C@@H](CC(C)C)C(=O)O)c1cc(C)ccc1-2	41.7	CC50 [2]: 354 µM; CC50 [3]: 343 µM; IC50 [4]: 117 µM; IC50 (Homo sapiens [5]): 31.7 µM
O=C(O)CCCCCC1c2ccccc2-c2ccccc21	55.2	–
O=C(O)c1ccc(C2c3ccccc3-c3ccccc32)cc1	81.6	–
CC(C)(C)c1ccc2c(c1)C(CCCCOc1ccc(C(=O)O)cc1)c1cc(C(C)(C)C)ccc1-2	8	–
O=C(O)c1ccc(OCCC2c3ccccc3-c3ccccc32)cc1	14	–
O=C(O)c1ccc(OCCCCC2c3cc(Cl)ccc3-c3ccc(Cl)cc32)cc1	8.1	–
O=C(O)CCCCC1c2ccccc2-c2ccccc21	87	–
O=C(Nc1ccccc1C(=O)O)OC1c2ccccc2-c2ccccc21	19	–
O=C(O)c1ccc(CC2c3cc(Cl)ccc3-c3ccc(Cl)cc32)cc1	29.1	–
CC(C)C[C@H](NC(=O)OCC1c2ccccc2-c2ccccc21)C(=O)O	78	–
O=C(O)CCCCCCCCCC1c2ccccc2-c2ccccc21	11.6	–
O=C(O)CCCCCCCC1c2ccccc2-c2ccccc21	32.2	–
CC(C)(C)c1ccc2c(c1)C(Cc1ccc(C(=O)O)cc1)c1cc(C(C)(C)C)ccc1-2	> 200	–
O=C(O)c1cccc(OCCC2c3ccccc3-c3ccccc32)c1	31	–
O=C(O)c1ccccc1OCCCCCC1c2ccccc2-c2ccccc21	15.8	–
O=C(O)c1ccccc1OCCC1c2ccccc2-c2ccccc21	73.3	–
O=C(O)CCC1c2ccccc2-c2ccccc21	> 200	–

SMILES	IC50 (Homo sapiens [1]) [µM]	also measured
O=C(O)C(CCCCC1c2ccccc2-c2ccccc21)Cc1ccccc1 (stereo unspecified)	6	CC50 [2]: 72 µM; CC50 [3]: 79 µM; IC50 [4]: 10.2 µM
O=C(O)c1cccc(OCCCCC2c3ccccc3-c3ccccc32)c1	6.6	–
O=C(O)c1ccc(OCCCC2c3ccccc3-c3ccccc32)cc1	15.6	CC50 [2]: > 1000 µM; CC50 [3]: 281 µM; IC50 [4]: 23.2 µM; IC50 (Homo sapiens [5]): 36.4 µM
O=C(O)c1ccc(OCCCCC2c3ccccc3-c3ccccc32)cc1	7.53	CC50 [2]: > 1000 µM; CC50 [3]: 113 µM; IC50 [4]: 19.8 µM; IC50 (Homo sapiens [5]): 5.2 µM
O=C(O)c1cccc(OCCCC2c3ccccc3-c3ccccc32)c1	13.8	–
O=C(O)CCCC1c2ccccc2-c2ccccc21	97	–
O=C(O)C1c2ccccc2-c2ccccc21	> 200	–
O=C(O)c1ccccc1OCCCC1c2ccccc2-c2ccccc21	55.4	–
O=C(O)c1ccc(CC2c3ccccc3-c3ccccc32)cc1	27.6	CC50 [2]: > 1000 µM; CC50 [3]: 306 µM; IC50 [4]: 91.2 µM; IC50 (Homo sapiens [5]): 17.8 µM
O=C(Nc1ccc(C(=O)O)cc1)OCCC1c2ccccc2-c2ccccc21	30	–
O=C(O)c1ccc(OCCCCCC2c3ccccc3-c3ccccc32)cc1	7.13	CC50 [2]: > 1000 µM; CC50 [3]: 295 µM; IC50 [4]: 48.2 µM; IC50 (Homo sapiens [5]): 11.7 µM
O=C(O)CC1c2ccccc2-c2ccccc21	> 200	–
O=C(Nc1ccc(C(=O)O)cc1)OCCC1c2cc(Cl)ccc2-c2ccc(Cl)cc21	9.8	CC50 [6]: 62.5 µM; CC50 [2]: 82.3 µM; IC50 [4]: 26.1 µM; IC50 (Homo sapiens [5]): 17.8 µM
O=C(N[C@@H](Cc1ccccc1)C(=O)O)OCC1c2ccccc2-c2ccccc21	58	–
O=C(O)c1cccc(OCCCCCC2c3ccccc3-c3ccccc32)c1	5.23	–
O=C(Nc1ccc(C(=O)O)cc1)OCC1c2ccccc2-c2ccccc21	> 500	–
O=C(Nc1ccc(C(=O)O)cc1)OC1c2ccccc2-c2ccccc21	30	–
